Measured values from ChEMBL document CHEMBL3779892, “Increasing the binding affinity of VEGFR-2 inhibitors by extending their hydrophobic interaction with the active site: Design, synthesis and biological evaluation of 1-substituted-4-(4-methoxybenzyl)phthalazine derivatives” (Eur J Med Chem, 2016).

Experiments:
Type in all cases: functional
U-251 = test: Growth inhibition of human U251 cells at 10 uM after 48 hrs by sulforhodamine B assay; details: U-251, 48 h, read-out: GI
Outline: (§1)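 NCI-60 panel, adherent cells grown in RPMI 1640 with 5% FBS and 2 mM L-glutamine, plated at 5000–40,000 cells/well and preincubated 24 h at 37 °C, 5% CO2. 10 µM final compound from DMSO stock, triplicate wells, 48 h. Fixed with cold TCA (10% final, 60 min, 4 °C) and stained with 0.4% SRB. Absorbance read at 515 nm; growth calculated against time-zero and control wells.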

[1] = Growth inhibition of human SF268 cells at 10 uM after 48 hrs by sulforhodamine B assay; details: SF-268, 48 h, read-out: GI
Outline: (§2)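 Run at NCI on the 60-line panel. Cells grown in RPMI 1640 with 5% FBS and 2 mM L-glutamine, plated at 5000–40,000 cells/well by doubling time, and held 24 h at 37 °C before dosing. Drug (DMSO stock) given at a single final 10 µM in triplicate wells for 48 h. Adherent cells fixed with cold TCA (10% final), suspension cells with 16% TCA. SRB stain read at 515 nm. Percent growth from Tz, C and Ti.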

HT-29 = test: Growth inhibition of human HT-29 cells at 10 uM after 48 hrs by sulforhodamine B assay; details: HT-29, 48 h, read-out: GI; outline: as §2
[2] = Growth inhibition of human SF295 cells at 10 uM after 48 hrs by sulforhodamine B assay; details: SF-295, 48 h, read-out: GI; outline: as §2
[3] = Growth inhibition of human OVCAR5 cells at 10 uM after 48 hrs by sulforhodamine B assay; details: OVCAR-5, 48 h, read-out: GI; outline: as §2
[4] = Growth inhibition of human UO31 cells at 10 uM after 48 hrs by sulforhodamine B assay; details: UO-31, 48 h, read-out: GI; outline: as §1
K562 = test: Growth inhibition of human K562 cells at 10 uM after 48 hrs by sulforhodamine B assay; details: K562, 48 h, read-out: GI; outline: as §2
[5] = Growth inhibition of human HCT15 cells at 10 uM after 48 hrs by sulforhodamine B assay; details: HCT-15, 48 h, read-out: GI; outline: as §2
MDA-MB-468 = test: Growth inhibition of human MDA-MB-468 cells at 10 uM after 48 hrs by sulforhodamine B assay; details: MDA-MB-468, 48 h, read-out: GI; outline: as §2
[6] = Growth inhibition of human NCI-ADR-RES cells at 10 uM after 48 hrs by sulforhodamine B assay; details: read-out: GI; outline: as §2
[7] = Growth inhibition of human DU145 cells at 10 uM after 48 hrs by sulforhodamine B assay; details: DU-145, 48 h, read-out: GI; outline: as §2
[8] = Growth inhibition of human BT549 cells at 10 uM after 48 hrs by sulforhodamine B assay; details: BT-549, 48 h, read-out: GI; outline: as §2
[9] = Growth inhibition of human IGROV1 cells at 10 uM after 48 hrs by sulforhodamine B assay; details: IGROV-1, 48 h, read-out: GI; outline: as §2
NCI-H460 = test: Growth inhibition of human NCI-H460 cells at 10 uM after 48 hrs by sulforhodamine B assay; details: NCI-H460, 48 h, read-out: GI; outline: as §2
NCI-H322M = test: Growth inhibition of human NCI-H322M cells at 10 uM after 48 hrs by sulforhodamine B assay; details: read-out: GI; outline: as §2
[10] = Growth inhibition of human HOP92 cells at 10 uM after 48 hrs by sulforhodamine B assay; details: HOP-92, 48 h, read-out: GI; outline: as §2
MDA-MB-231 = test: Growth inhibition of human MDA-MB-231 cells at 10 uM after 48 hrs by sulforhodamine B assay; details: MDA-MB-231, 48 h, read-out: GI; outline: as §2
NCI-H522 = test: Growth inhibition of human NCI-H522 cells at 10 uM after 48 hrs by sulforhodamine B assay; details: NCI-H522, 48 h, read-out: GI; outline: as §2
A498 = test: Growth inhibition of human A498 cells at 10 uM after 48 hrs by sulforhodamine B assay; details: A498, 48 h, read-out: GI; outline: as §2
NCI-H226 = test: Growth inhibition of human NCI-H226 cells at 10 uM after 48 hrs by sulforhodamine B assay; details: NCI-H226, 48 h, read-out: GI; outline: as §2
[11] = Growth inhibition of human COLO205 cells at 10 uM after 48 hrs by sulforhodamine B assay; details: COLO 205, 48 h, read-out: GI; outline: as §2
MCF7 = test: Growth inhibition of human MCF7 cells at 10 uM after 48 hrs by sulforhodamine B assay; details: MCF7, 48 h, read-out: GI; outline: as §2
[12] = Growth inhibition of human SNB75 cells at 10 uM after 48 hrs by sulforhodamine B assay; details: SNB-75, 48 h, read-out: GI; outline: as §2
[13] = Growth inhibition of human OVCAR4 cells at 10 uM after 48 hrs by sulforhodamine B assay; details: OVCAR-4, 48 h, read-out: GI; outline: as §2
KM12 = test: Growth inhibition of human KM12 cells at 10 uM after 48 hrs by sulforhodamine B assay; details: KM12, 48 h, read-out: GI; outline: as §2
ACHN = test: Growth inhibition of human ACHN cells at 10 uM after 48 hrs by sulforhodamine B assay; details: read-out: GI; outline: as §2
[14] = Growth inhibition of human OVCAR8 cells at 10 uM after 48 hrs by sulforhodamine B assay; details: OVCAR-8, 48 h, read-out: GI; outline: as §2
[15] = Growth inhibition of human SNB19 cells at 10 uM after 48 hrs by sulforhodamine B assay; details: SNB-19, 48 h, read-out: GI; outline: as §2
[16] = Growth inhibition of human RPMI8226 cells at 10 uM after 48 hrs by sulforhodamine B assay; details: RPMI-8226, 48 h, read-out: GI; outline: as §2
T47D = test: Growth inhibition of human T47D cells at 10 uM after 48 hrs by sulforhodamine B assay; details: read-out: GI; outline: as §1
SK-MEL-5 = test: Growth inhibition of human SK-MEL-5 cells at 10 uM after 48 hrs by sulforhodamine B assay; details: SK-MEL-5, 48 h, read-out: GI; outline: as §2
Malme-3M = test: Growth inhibition of human MALME-3M cells at 10 uM after 48 hrs by sulforhodamine B assay; details: read-out: GI; outline: as §2
786-0 = test: Growth inhibition of human 786-0 cells at 10 uM after 48 hrs by sulforhodamine B assay; details: 786-0, 48 h, read-out: GI; outline: as §2
NCI-H23 = test: Growth inhibition of human NCI-H23 cells at 10 uM after 48 hrs by sulforhodamine B assay; details: NCI-H23, 48 h, read-out: GI; outline: as §2
[17] = Growth inhibition of human LOXIMVI cells at 10 uM after 48 hrs by sulforhodamine B assay; details: LOX IMVI, read-out: GI; outline: as §2
[18] = Growth inhibition of human OVCAR3 cells at 10 uM after 48 hrs by sulforhodamine B assay; details: OVCAR-3, 48 h, read-out: GI; outline: as §2

SMILES: COc1ccc(Cc2nnc(Nc3ccc(Cl)c(C(F)(F)F)c3)c3ccccc23)cc1
- inhibition of growth at 10 µM (U-251): 59%
- inhibition of growth at 10 µM [1]: < 30%
- inhibition of growth at 10 µM (HT-29): 48%
- inhibition of growth at 10 µM [2]: 49%
- inhibition of growth at 10 µM [3]: 33%
- inhibition of growth at 10 µM [4]: 63%
- inhibition of growth at 10 µM (K562): 60%
- inhibition of growth at 10 µM [5]: 58%
- inhibition of growth at 10 µM (MDA-MB-468): 54%
- inhibition of growth at 10 µM [6]: 50%
- inhibition of growth at 10 µM [7]: 37%
- inhibition of growth at 10 µM [8]: < 30%
- inhibition of growth at 10 µM [9]: 32%
- inhibition of growth at 10 µM (NCI-H460): 74%
- inhibition of growth at 10 µM (NCI-H322M): 37%
- inhibition of growth at 10 µM [10]: 58%
- inhibition of growth at 10 µM (MDA-MB-231): 40%
- inhibition of growth at 10 µM (NCI-H522): 49%
- inhibition of growth at 10 µM (A498): 46%
- inhibition of growth at 10 µM (NCI-H226): 43%
- inhibition of growth at 10 µM [11]: < 30%
- inhibition of growth at 10 µM (MCF7): 48%
- inhibition of growth at 10 µM [12]: < 30%
- inhibition of growth at 10 µM [13]: 45%
- inhibition of growth at 10 µM (KM12): 52%
- inhibition of growth at 10 µM (ACHN): 45%
- inhibition of growth at 10 µM [14]: 40%
- inhibition of growth at 10 µM [15]: 43%
- inhibition of growth at 10 µM [16]: 94%
- inhibition of growth at 10 µM (T47D): 59%
- inhibition of growth at 10 µM (SK-MEL-5): < 30%
- inhibition of growth at 10 µM (Malme-3M): < 30%
- inhibition of growth at 10 µM (786-0): 41%
- inhibition of growth at 10 µM (NCI-H23): 40%
- inhibition of growth at 10 µM [17]: < 30%
- inhibition of growth at 10 µM [18]: 59%

SMILES: COc1ccc(Cc2nnc(Nc3ccc(Cl)cc3)c3ccccc23)cc1
- inhibition of growth at 10 µM (U-251): 38%
- inhibition of growth at 10 µM [1]: < 30%
- inhibition of growth at 10 µM (HT-29): 50%
- inhibition of growth at 10 µM [2]: 50%
- inhibition of growth at 10 µM [3]: < 30%
- inhibition of growth at 10 µM [4]: 68%
- inhibition of growth at 10 µM (K562): 48%
- inhibition of growth at 10 µM [5]: 33%
- inhibition of growth at 10 µM (MDA-MB-468): 42%
- inhibition of growth at 10 µM [6]: 48%
- inhibition of growth at 10 µM [7]: 42%
- inhibition of growth at 10 µM [8]: < 30%
- inhibition of growth at 10 µM [9]: 36%
- inhibition of growth at 10 µM (NCI-H460): 45%
- inhibition of growth at 10 µM (NCI-H322M): 45%
- inhibition of growth at 10 µM [10]: 76%
- inhibition of growth at 10 µM (MDA-MB-231): 36%
- inhibition of growth at 10 µM (NCI-H522): 38%
- inhibition of growth at 10 µM (A498): 53%
- inhibition of growth at 10 µM (NCI-H226): 34%
- inhibition of growth at 10 µM [11]: < 30%
- inhibition of growth at 10 µM (MCF7): 36%
- inhibition of growth at 10 µM [12]: < 30%
- inhibition of growth at 10 µM [13]: 33%
- inhibition of growth at 10 µM (KM12): 30%
- inhibition of growth at 10 µM (ACHN): 47%
- inhibition of growth at 10 µM [14]: 35%
- inhibition of growth at 10 µM [15]: 38%
- inhibition of growth at 10 µM [16]: 69%
- inhibition of growth at 10 µM (T47D): 44%
- inhibition of growth at 10 µM (SK-MEL-5): 35%
- inhibition of growth at 10 µM (Malme-3M): < 30%
- inhibition of growth at 10 µM (786-0): 43%
- inhibition of growth at 10 µM (NCI-H23): 39%
- inhibition of growth at 10 µM [17]: 58%
- inhibition of growth at 10 µM [18]: 40%

SMILES: COc1ccc(Cc2nnc(Nc3cccc(Cl)c3)c3ccccc23)cc1
- inhibition of growth at 10 µM (U-251): 34%
- inhibition of growth at 10 µM [1]: < 30%
- inhibition of growth at 10 µM (HT-29): 31%
- inhibition of growth at 10 µM [2]: 33%
- inhibition of growth at 10 µM [3]: < 30%
- inhibition of growth at 10 µM [4]: 61%
- inhibition of growth at 10 µM (K562): 45%
- inhibition of growth at 10 µM [5]: 33%
- inhibition of growth at 10 µM (MDA-MB-468): 30%
- inhibition of growth at 10 µM [6]: 32%
- inhibition of growth at 10 µM [7]: < 30%
- inhibition of growth at 10 µM [8]: < 30%
- inhibition of growth at 10 µM [9]: < 30%
- inhibition of growth at 10 µM (NCI-H460): 34%
- inhibition of growth at 10 µM (NCI-H322M): < 30%
- inhibition of growth at 10 µM [10]: 63%
- inhibition of growth at 10 µM (MDA-MB-231): 39%
- inhibition of growth at 10 µM (NCI-H522): 50%
- inhibition of growth at 10 µM (A498): 34%
- inhibition of growth at 10 µM (NCI-H226): 35%
- inhibition of growth at 10 µM [11]: < 30%
- inhibition of growth at 10 µM (MCF7): < 30%
- inhibition of growth at 10 µM [12]: 32%
- inhibition of growth at 10 µM [13]: < 30%
- inhibition of growth at 10 µM (KM12): < 30%
- inhibition of growth at 10 µM (ACHN): 31%
- inhibition of growth at 10 µM [14]: < 30%
- inhibition of growth at 10 µM [15]: 37%
- inhibition of growth at 10 µM [16]: 89%
- inhibition of growth at 10 µM (T47D): 41%
- inhibition of growth at 10 µM (SK-MEL-5): < 30%
- inhibition of growth at 10 µM (Malme-3M): < 30%
- inhibition of growth at 10 µM (786-0): < 30%
- inhibition of growth at 10 µM (NCI-H23): < 30%
- inhibition of growth at 10 µM [17]: < 30%
- inhibition of growth at 10 µM [18]: 34%
